We go through 14 molecules from ChEMBL document CHEMBL1240468, “Regioselective hydrostannation of diarylalkynes directed by a labile ortho bromine atom: an easy access to stereodefined triarylolefins, hybrids of combretastatin A-4 and isocombretastatin A-4” (Eur J Med Chem, 2010).

SMILES strings stand for the structures.

One assay has as its system HCT-116. Kind of assay: Cytotoxicity against human HCT116 cells after 72 hrs. The assay is classed as functional, cell-based. The following applies: HCT-116, 72 h. The procedure, abridged:
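Cells seeded at 5 × 10³ per well in growth medium, cultured 24 h, then given compound in DMSO (under 0.1% final). After 72 h incubation, resazurin added for 2 h and fluorescence read (excitation 560 nm). IC50 taken as concentration reducing cell growth by 50% after 72 h treatment.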

The nature of assay [1]: Inhibition of sheep brain tubulin microtubule assembly by turbidimetry assay. On the set-up: species or system Ovis aries. In a few lines: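 Sheep brain tubulin purified by two assembly–disassembly cycles, about 2–3 mg/mL in 0.1 M MES, 0.5 mM MgCl2, 1 mM EGTA, 1 mM GTP, pH 6.6. Compounds in DMSO; incubation 10 min at 37 °C, then 5 min at 0 °C. Assembly followed continuously by turbidity at 350 nm at 37 °C.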

By IC50 is commonly meant the point on the concentration scale where inhibition reaches its midpoint. In the case of `COCOc1cc(/C=C(/c2ccc(OC)c(OCOC)c2)c2cc(OC)c(OC)c(OC)c2Br)ccc1OC`, the IC50 with HCT-116 was over 10 µM; in assay [1] (read-out: IC50), 8 µM.

With `COc1ccc(/C=C(\c2ccc(OC)cc2)c2cc(OC)c(OC)c(OC)c2)cc1`, the IC50 was over 10 µM in the assay with HCT-116 and 8.1 µM in assay [1] (read-out: IC50).

In the case of `COc1ccc(/C(=C\c2cc(OC)c(OC)c(OC)c2)c2cc(OC)c(OC)c(OC)c2)cc1`, the figures for the IC50 (with HCT-116; in assay [1]) were over 10 µM and “Not Active”, respectively. For the molecule `COc1ccc(/C=C(/c2ccc(OC)cc2)c2cc(OC)c(OC)c(OC)c2)cc1`, the figures for the concentration for half-maximal inhibition (IC50) (with HCT-116; in assay [1] (read-out: IC50)) were over 10 µM and 8 µM, respectively. Consider `COc1ccc(/C(=C/c2ccc(OC)c(O)c2)c2cc(OC)c(OC)c(OC)c2)cc1`, for which the IC50 was over 10 µM in the assay on HCT-116 and 7.8 µM in assay [1] (read-out: IC50). With `COc1ccc(/C=C(/c2ccc(C)cc2)c2cc(OC)c(OC)c(OC)c2)cc1O`, the IC50 is 3 µM with HCT-116 and “Not Active” in assay [1]. In the case of `COc1ccc(/C=C(\c2cc(OC)c(OC)c(OC)c2)c2ccc3ccccc3c2)cc1O`, the IC50 in the assay on HCT-116 is 8 µM; in assay [1], “Not Active”.

With `COc1ccc(/C=C(/c2ccc(OC)c(F)c2)c2cc(OC)c(OC)c(OC)c2)cc1O`, the IC50 is 8 µM with HCT-116 and “Not Active” in assay [1]. On to `COc1ccc(/C=C(/c2ccc(OC)c(O)c2)c2cc(OC)c(OC)c(OC)c2)cc1O`, for which the IC50 came to 5 µM in the assay on HCT-116 and 8.5 µM in assay [1] (read-out: IC50). As to `COc1ccc(/C(=C\c2cc(OC)c(OC)c(OC)c2)c2cc(OC)c(OC)c(OC)c2)c(Br)c1`, the IC50 with HCT-116 was over 10 µM; in assay [1], “Not Active”. For `COc1ccc(/C=C(/c2ccc(OC)cc2)c2cc(OC)c(OC)c(OC)c2Br)cc1`, in that order: over 10 µM and “Not Active”. As for `COc1ccc(/C(=C/c2ccc(OC)c(O[Si](C)(C)C(C)(C)C)c2)c2cc(OC)c(OC)c(OC)c2Br)cc1`, the IC50 in the assay on HCT-116 was over 10 µM; in assay [1], “Not Active”. Consider `C=C(c1ccc(OC)c(O)c1)c1cc(OC)c(OC)c(OC)c1`, for which the IC50 with HCT-116 is 0.002 µM; in assay [1] (read-out: IC50) it was 2.1 µM. `COc1ccc(/C=C\c2cc(OC)c(OC)c(OC)c2)cc1O` [COMBRETASTATIN A4] showed an IC50 with HCT-116 of 0.002 µM.
